Laboratory results as given in article PMC7056512 (Cancer research, 2020).
Read-outs that look alike come from different tables or passages of the source.

What was measured:
[1] = test system: HNSCC cells and patient-matched CAFs; assay: protein synthesis, methionine analog incorporation; type: cell-based, human; settings: for suppression of translation: 100nM, all cells; for inhibition of protein synthesis: at concentrations between 10 and 100nM, 1.5h treatment
[2] = test system: HNSCC cell lines (013C, 036C, 049C, 067C); assay: nonadherent sphere formation; type: cell-based, human; settings: 1,000nM
Procedure, shortened: (§1)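 3x10^3 cells/well in ultra-low-attachment wells with serum-free DMEM/F12 plus 10ng/ml EGF and 10ng/ml bFGF; medium supplemented on days 4, 7 and 10. Spheres (>50µm) imaged, counted and sized (diameter) at day 10. Replicates: 013C n=4 (16 wells); 036C, 049C and 067C n=3 (12 wells).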

Myc in 067C cells = assay: Western blot densitometry of Myc; type: cell-based, human; settings: 24h
19 HNSCC cell lines = assay: cell growth, CellTiter-Glo, 5 days; type: cell-based, human; settings: read-out: average IC50, growth, average of 19 HNSCC lines
036C cells [3] = assay: nonadherent sphere formation; type: cell-based, human; settings: 1,000nM, 10 days
Procedure, shortened: as §1

[4] = test system: four non-transformed normal lines; assay: clonogenic radio-modulation; type: cell-based
CUHN004 CSCs = assay: sphere formation by CSCs sorted from PDX tumors; type: cell-based, human; settings: 1,000nM
Procedure, shortened: (§2)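 CSCs sorted from PDX tumours plated at 1x10^4 per well in ultra-low-attachment wells. Medium was serum-free DMEM/F12 with 10ng/ml EGF and 10ng/ml bFGF, supplemented on days 4, 7 and 10. After 14 days, all spheres >50µm imaged, counted and diameter measured.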

[5] = molecular target: cap-independent translation of capless luciferase mRNA; assay: in vitro translation of uncapped poly; type: biochemical, rabbit; settings: read-out: IC50, in vitro cap-independent translation; 30 min at 30°C
036C cells [6] = assay: protein synthesis, methionine analog incorporation; type: cell-based, human; settings: 1nM
[7] = test system: HNSCC cancer cells (Detroit562, FaDu); assay: clonogenic radio-modulation; type: cell-based, human; settings: multiple SVC112 doses
CUHN036 PDX = assay: PDX efficacy study; type: in vivo, Athymic Nude-Foxn1^nu mice; settings: for T/C (treatment vs control): twice weekly, day 28
Procedure, shortened: (§3)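 Tumor pieces from 4th-8th-generation PDX implanted on both flanks of 6-10-week-old female mice. Anesthetized mice shielded except flank tumors and irradiated at 3 Gy (115 cGy/min) twice weekly for four weeks. Test compound given IP at 60mg/kg right after irradiation and 6h later. Tumors measured twice weekly. ALDH+CD44high CSC fraction measured by flow cytometry on day 28, then related to tumor treatment/control ratio by linear regression.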

036C cells [8] = assay: SRB antiproliferative assay; type: cell-based, human; settings: read-out: IC50, antiproliferative
013C cells [9] = assay: SRB antiproliferative assay; type: cell-based, human; settings: read-out: IC50, antiproliferative
CUHN047 PDX = assay: PDX efficacy study; type: in vivo, Athymic Nude-Foxn1^nu mice; settings: for T/C (treatment vs control): twice weekly, day 28
Procedure, shortened: as §3

CUHN013 CSCs = assay: sphere formation by CSCs sorted from PDX tumors; type: cell-based, human; settings: 1,000nM
CUHN013 PDX = assay: PDX efficacy study; type: in vivo, Athymic Nude-Foxn1^nu mice
Procedure, shortened: as §3

[10] = molecular target: eEF2 release from the ribosome (Homo sapiens, UniProt P13639); assay: co-immunoprecipitation of eEF2 with ribosomal protein RPL13a; type: cell-based; settings: 100nM; 013C and 036C cells
049C cells [11] = assay: SRB antiproliferative assay; type: cell-based, human; settings: read-out: IC50, antiproliferative
067C cells [12] = assay: SRB antiproliferative assay; type: cell-based, human; settings: read-out: IC50, antiproliferative
Myc in 013C cells = assay: Western blot densitometry of Myc; type: cell-based, human; settings: 24h
013C, 049C, 067C cells = assay: ribosome profiling; type: cell-based, human; settings: 1,000nM, 6h
Procedure, shortened: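 Cells grown 48h in 10cm dishes to ~75% confluence, then treated 6h with DMSO or test compound at 1,000nM. Libraries built with the TruSeq Ribo Profile mammalian protocol. Total mRNA fragments and ribosome-protected fragments sequenced on Illumina HiSeq. RPF counts normalised to RNA-seq, with a >2-fold enrichment cutoff.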

013C cells [13] = assay: protein synthesis, methionine analog incorporation; type: cell-based, human; settings: 10nM
067C cells [14] = assay: nonadherent sphere formation; type: cell-based, human; settings: 1,000nM, 10 days
Procedure, shortened: as §1

049C cells [15] = assay: nonadherent sphere formation; type: cell-based, human; settings: 1,000nM, 10 days
Procedure, shortened: as §1

067C cells [16] = assay: protein synthesis, methionine analog incorporation; type: cell-based, human; settings: 1nM
Det562 HNSCC cells [17] = settings: read-out: IC50, proliferation
013C cells [18] = assay: nonadherent sphere formation; type: cell-based, human; settings: 1,000nM, 10 days
Procedure, shortened: as §1

CUHN004 PDX = assay: PDX efficacy study; type: in vivo, Athymic Nude-Foxn1^nu mice
Det562 HNSCC cells [19] = assay: clonogenic survival assay; type: cell-based, human; settings: read-out: IC50, clonogenicity, drug 24h, then 9 days growth
Myc in 036C cells = assay: Western blot densitometry of Myc; type: cell-based, human; settings: 24h
Myc in 049C cells = assay: Western blot densitometry of Myc; type: cell-based, human; settings: 24h
CUHN036 CSCs = assay: sphere formation by CSCs sorted from PDX tumors; type: cell-based, human; settings: 1,000nM
Procedure, shortened: as §2

[20] = SVC112 alone, 60mg/kg IP at 0h and 6h
[21] = radiation (3Gy) plus SVC112 60mg/kg
[22] = radiation plus SVC112, by day 28

Compound: COC(=O)C[C@](O)(CCCC(C)(C)O)C(=O)O[C@@H]1C(OC)=C[C@]23CCCN2CCc2cc4c(cc2[C@H]13)OCO4 [HHT, Homoharringtonine, reference compound]
- suppression of translation [1]: > 85%
- inhibition of protein synthesis [1]: Greater than 75%
- sphere formation [2]: blocked nearly all sphere formation

Compound: Meta Br-N-29-H derivative of RA-VII [SVC112]
- Myc reduction (Myc in 067C cells): > 80%
- IC50 (19 HNSCC cell lines): 155 nM
- sphere formation blocked (036C cells [3]): 100%
- dose-modifying factor (DMF) of radiation [4]: near or below 1
- sphere formation by CSCs (CUHN004 CSCs): blocked sphere formation
- IC50 [5]: 81 ± 16 nM
- decrease of protein synthesis (036C cells [6]): > 50%
- dose-modifying factor (DMF) of radiation [7]: > 1
- T/C (treatment vs control) (CUHN036 PDX; [20]): 0.45±0.12
- T/C (treatment vs control) (CUHN036 PDX; [21]): 0.08±0.08
- tumors that continued to regress and did not regrow after ending treatment (CUHN036 PDX; radiation plus SVC112, after end of treatment): six of eight
- tumors with complete regression (CUHN036 PDX; [22]): four of twelve
- decrease of CSC fraction (ALDH+CD44hi) in tumors (CUHN036 PDX; radiation plus SVC112, day 28): 10.4 fold
- IC50 (036C cells [8]): 3.8 nM
- IC50 (013C cells [9]): 50.5 nM
- T/C (treatment vs control) (CUHN047 PDX; [20]): 0.37±0.07
- T/C (treatment vs control) (CUHN047 PDX; [21]): −0.02±0.03
- tumors with complete regression (CUHN047 PDX; [22]): six out of ten
- decrease of CSC fraction (ALDH+CD44hi) in tumors (CUHN047 PDX; radiation plus SVC112, day 28): 7.6 fold
- sphere formation by CSCs (CUHN013 CSCs): formed fewer, albeit normal-sized spheres
- tumor response (CUHN013 PDX; SVC112 alone or with radiation, twice weekly): did not respond to any treatment
- decrease of CSC fraction (ALDH+CD44hi) in tumors (CUHN013 PDX; radiation plus SVC112, day 28): 2.4 fold
- release of eEF2 from the ribosome (immunoprecipitation of eEF2 with Rpl13a) [10]: blocked the release of eEF2 from the ribosome
- IC50 (049C cells [11]): 24.1 nM
- IC50 (067C cells [12]): 9.3 nM
- suppression of translation [1]: > 85%
- inhibition of protein synthesis [1]: Greater than 75%
- Myc level, % of baseline (Myc in 013C cells): > 60%
- increase in captured ribosome protected fragments of DUSP1 (013C, 049C, 067C cells): 238 fold
- increase in captured ribosome protected fragments of MAFF (013C, 049C, 067C cells): 346 fold
- increase in captured ribosome protected fragments of NUAK2 (013C, 049C, 067C cells): 666 fold
- increase in captured ribosome protected fragments of SERTAD1 (013C, 049C, 067C cells): 1699 fold
- inhibition of protein synthesis (013C cells [13]): ~ 50%
- sphere formation blocked (067C cells [14]): 79%
- sphere formation blocked (049C cells [15]): 48%
- decrease of protein synthesis (067C cells [16]): > 50%
- IC50 (Det562 HNSCC cells [17]): ~280 nM
- sphere formation blocked (013C cells [18]): 74%
- T/C (treatment vs control) (CUHN004 PDX; radiation (3Gy) plus SVC112 60mg/kg, twice weekly, day 28): 0.19±0.05
- decrease of CSC fraction (ALDH+CD44hi) in tumors (CUHN004 PDX; radiation plus SVC112, day 28): 7.9 fold
- IC50 (Det562 HNSCC cells [19]): ~15 nM
- Myc reduction (Myc in 036C cells): > 80%
- Myc reduction (Myc in 049C cells): > 80%
- sphere formation by CSCs (CUHN036 CSCs): blocked sphere formation
